Source: ChEMBL document CHEMBL3244343, “7-(Aminoethyl) ether and thioether of daunomycinone” (1979)

Legend:
L1210 [1] = test: Inhibition of RNA synthesis in mouse L1210 cells assessed as inhibition of [3H]uridine incorporation; assay type: functional; details: read-out: ED50 (the source's name)
How it was run: (§1)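 L1210 leukemia cells in culture. Incorporation of [3H]thymidine (DNA) or [3H]uridine (RNA) was measured, and the dose giving 50% inhibition (ED50) was reported. Follows a previously described procedure, with 1% Me2SO added for some compounds.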

L1210 [2] = test: Inhibition of DNA synthesis in mouse L1210 cells assessed as inhibition of [3H]thymidine incorporation; assay type: functional; details: read-out: ED50 (the source's name); how it was run: as §1
P388 [3] = test: Antitumor activity against mouse P388 cells allografted in mouse assessed as increase in survival time at 50 mg/kg, po q4d administered on days 5, 9 and 13 relative to control; assay type: functional
How it was run: (§2)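 P388 leukemia cells were injected ip into mice on day 0, and the tumor was allowed to advance before dosing on days 5, 9 and 13. Read-out is the survival time of treated relative to control mice (T/C, %), with ≥125% required for activity. Each value comes from a single test.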

P388 [4] = test: Antitumor activity against mouse P388 cells allografted in mouse assessed as increase in survival time at 6.25 mg/kg, po qd administered from day 1 to day 9 relative to control; assay type: functional
[5] = Binding affinity to DNA (unknown origin) assessed as DNA interaction by measuring change in melting temperature
How it was run: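 Thermal denaturation (melting temperature) shift of DNA in solution, read as ΔTm in °C. Buffer was 0.010 M phosphate, pH 7.0, with 10^-5 M EDTA plus 5% Me2SO to solubilize the compounds. Other steps followed a previously described method.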

P388 [6] = test: Antitumor activity against mouse P388 cells allografted in mouse assessed as increase in survival time at 200 mg/kg, po q4d administered on days 5, 9 and 13 relative to control; assay type: functional; how it was run: as §2
P388 [7] = test: Antitumor activity against mouse P388 cells allografted in mouse assessed as increase in survival time at 2 mg/kg, po q4d administered on days 5, 9 and 13 relative to control; assay type: functional; how it was run: as §2
P388 [8] = test: Antitumor activity against mouse P388 cells allografted in mouse assessed as increase in survival time at 0.78 mg/kg, po qd administered from day 1 to day 9 relative to control; assay type: functional
P388 [9] = test: Antitumor activity against mouse P388 cells allografted in mouse assessed as increase in survival time at 1 mg/kg, po q4d administered on days 5, 9 and 13 relative to control; assay type: functional; how it was run: as §2

| SMILES | EC50 (L1210 [1]) [nM] | EC50 (L1210 [2]) [nM] | T/C (P388 [3]) [%] | T/C (P388 [4]) [%] | ΔTm [5] [°C] | T/C (P388 [6]) [%] | T/C (P388 [7]) [%] | T/C (P388 [8]) [%] | T/C (P388 [9]) [%] |
| --- | --- | --- | --- | --- | --- | --- | --- | --- | --- |
| COc1cccc2c1C(=O)c1c(O)c3c(c(O)c1C2=O)C[C@@](O)(C(C)=O)C[C@@H]3OC(=O)CCN.Cl | 6000 | 8000 | 116 | 126 | 1 |  |  |  |  |
| COc1cccc2c1C(=O)c1c(O)c3c(c(O)c1C2=O)C[C@@](O)(C(C)=O)C[C@@H]3OCCN.Cl | 1000 | 2000 | 112 |  | 8.2 |  |  |  |  |
| COc1cccc2c1C(=O)c1c(O)c3c(c(O)c1C2=O)C[C@@](O)(C(C)=O)C[C@@H]3SCCN.Cl | 4000 | 6000 |  |  | 6.3 | 109 |  |  |  |
| COc1cccc2c1C(=O)c1c(O)c3c(c(O)c1C2=O)C[C@@](O)(C(C)=O)C[C@@H]3O[C@H]1C[C@H](N)[C@H](O)[C@H](C)O1.Cl [DAUNORUBICIN HYDROCHLORIDE] | 300 | 400 |  |  | 11.2 |  | 133 | 160 |  |
| COc1cccc2c1C(=O)c1c(O)c3c(c(O)c1C2=O)C[C@@](O)(C(=O)CO)C[C@@H]3O[C@H]1C[C@H](N)[C@H](O)[C@H](C)O1 [DOXORUBICIN] | 700 | 2000 |  |  | 13.6 |  |  | 197 | 130 |
